Reference: ChEMBL document CHEMBL3244170, “Synthesis and biological evaluation of 9,11-azo-13-oxa-15-hydroxyprostanoic acid, a potent inhibitor of platelet aggregation” (J Med Chem, 1979)
Activity calls are given as the source filed them. The rule behind the calls is not given here.

Assays:
Platelet [1] = assay: Inhibition of 2 x 10^-6 M ADP-induced platelet aggregation in human platelet rich plasma at 10^-4 M incubated for 1.5 mins at 37.5 degC; assay type: functional
Procedure, shortened: (§1)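 Human platelet-rich plasma incubated with test agent for 1.5 min at 37.5 °C, then aggregating agent added. Aggregation followed for 5 min turbidimetrically in a dual-channel aggregometer. Baseline (0%) was set with PRP. Full scale (100%) was set at the optical density of plasma treated with the aggregating agent alone. Agents were also checked for agonist activity at 10^-4 and 10^-6 M.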

Platelet [2] = assay: Inhibition of 8.2 x 10^-4 M arachidonic acid-induced platelet aggregation in human platelet rich plasma at 10^-4 M incubated for 1.5 mins at 37.5 degC; assay type: functional; procedure, shortened: as §1
Platelet [3] = assay: Effect on arachidonic acid metabolism in washed human platelet assessed as TxB2 level at 10^-4 M by GC-MS analysis (reference value: 14 nmol); assay type: functional
Platelet [4] = assay: Inhibition of TxA2-induced platelet aggregation in aspirinated human platelet at 10^-4 M incubated for 1.5 mins at 37.5 degC cells preincubated with PGH2 for 15 secs; assay type: functional, cell-based
Procedure, shortened: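 TxA2 was generated by stirring human platelet microsomes (0.1 mL, 1.9 mg protein/mL) with PGH2 at 37.5 °C for 15 s. The methods give PGH2 as 10^-4 M; the legend gives it as 1.4 nmol. Aspirinated PRP (0.9 mL), preincubated 1.5 min with inhibitor, was then added. Aggregation was monitored for 5 min. Boiled microsomes served as control.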

Platelet [5] = assay: Inhibition of 2 x 10^-6 M ADP-induced platelet aggregation in human platelet rich plasma at 10^-4 to 10^-6 M incubated for 1.5 mins at 37.5 degC; assay type: functional; procedure, shortened: as §1
Platelet [6] = assay: Inhibition of 1.4 x 10^-6 M PGH2-induced platelet aggregation in human platelet rich plasma at 10^-4 M incubated for 1.5 mins at 37.5 degC; assay type: functional; procedure, shortened: as §1
Platelet [7] = assay: Induction of 1.4 x 10^-6 M PGH2-induced platelet aggregation in human platelet rich plasma at 10^-4 to 10^-6 M incubated for 1.5 mins at 37.5 degC
Platelet [8] = assay: Induction of 8.2 x 10^-4 M arachidonic acid-induced platelet aggregation in human platelet rich plasma at 10^-4 to 10^-6 M incubated for 1.5 mins at 37.5 degC
Platelet [9] = assay: Inhibition of 9.5 x 10^-7 M 9,11 methanoepoxy-PGH2-induced platelet aggregation in human platelet rich plasma at 10^-4 M incubated for 1.5 mins at 37.5 degC; assay type: functional; procedure, shortened: as §1
Thromboxane-A synthase = biological target: T1, Thromboxane-A synthase (Homo sapiens, UniProt P24557); assay: Inhibition of thromboxane synthetase in intact human platelet microsomes assessed as inhibition of [1-14C]PGH2 to [1-14C]TxA2
T1 sequence (P24557 whole entry): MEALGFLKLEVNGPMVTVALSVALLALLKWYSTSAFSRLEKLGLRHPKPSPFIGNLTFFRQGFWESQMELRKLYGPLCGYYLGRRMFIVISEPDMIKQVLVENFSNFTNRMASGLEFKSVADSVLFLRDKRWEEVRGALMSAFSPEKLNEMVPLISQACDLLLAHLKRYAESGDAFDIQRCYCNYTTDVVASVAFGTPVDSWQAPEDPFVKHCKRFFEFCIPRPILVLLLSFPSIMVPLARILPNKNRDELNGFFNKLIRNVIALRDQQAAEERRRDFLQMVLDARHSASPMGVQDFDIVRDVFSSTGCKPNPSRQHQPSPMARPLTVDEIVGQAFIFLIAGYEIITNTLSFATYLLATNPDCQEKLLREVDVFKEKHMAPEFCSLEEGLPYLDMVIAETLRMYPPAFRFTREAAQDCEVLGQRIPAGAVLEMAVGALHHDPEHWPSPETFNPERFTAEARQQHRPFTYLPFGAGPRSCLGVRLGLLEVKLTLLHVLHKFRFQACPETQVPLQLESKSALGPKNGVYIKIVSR

Platelet [10] = assay: Induction of 9.5 x 10^-7 M 9,11 methanoepoxy-PGH2-induced platelet aggregation in human platelet rich plasma at 10^-4 to 10^-6 M incubated for 1.5 mins at 37.5 degC
Platelet [11] = assay: Effect on arachidonic acid metabolism in washed human platelet assessed as HETE level at 10^-4 M by GC-MS analysis (reference value: 23 nmol); assay type: functional
Platelet [12] = assay: Inhibition of 8.3 x 10^-4 M arachidonic acid-induced platelet aggregation in human platelet rich plasma incubated for 1.5 mins at 37.5 degC; assay type: functional; conditions: 0.025 h
Platelet [13] = assay: Inhibition of 8.5 x 10^-7 M 9,11 methanoepoxy-PGH2-induced platelet aggregation in human platelet rich plasma incubated for 1.5 mins at 37.5 degC; assay type: functional; conditions: 0.025 h

| IC50 (Thromboxane-A synthase) | IC50 (Platelet [12]) | IC50 (Platelet [13]) | Structure (SMILES) | inhibition (INH) (Platelet [1]) | inhibition (INH) (Platelet [2]) | Activity (Platelet [3]) | inhibition (Platelet [4]) | inhibition (Platelet [5]) | inhibition (INH) (Platelet [6]) | induction (Platelet [7]) | induction of platelet aggregation (Platelet [8]) | inhibition (INH) (Platelet [9]) | induction of platelet aggregation (Platelet [10]) | Activity (Platelet [11]) |
| --- | --- | --- | --- | --- | --- | --- | --- | --- | --- | --- | --- | --- | --- | --- |
| 1 µM | 31 µM | 5.5 µM | CCCCCC(O)CO[C@@H]1[C@@H](CCCCCCC(=O)O)[C@@H]2C[C@@H]1N=N2 (mixture of isomers) | 0% | 100% | 0 nmol | Active | inactive | 100% | inactive | inactive | 100% | inactive | 27 nmol |
| – | – | – | CCCCCC(O)CO[C@@H]1[C@@H](CCCCCCC(=O)O)[C@@H]2C[C@@H]1N(C(=O)OCC)N2C(=O)OCC (mixture of isomers) | – | 0% | – | – | inactive | – | inactive | inactive | 20% | inactive | – |
| – | – | – | CCOC(=O)N1[C@H]2C[C@@H]([C@H](CCCCCCC(=O)O)[C@H]2O)N1C(=O)OCC (racemic) | – | 0% | – | – | inactive | – | inactive | inactive | 21% | inactive | – |
| – | – | 36 µM | C=CCO[C@@H]1[C@@H](CCCCCCC(=O)O)[C@@H]2C[C@@H]1N(C(=O)OCC)N2C(=O)OCC (racemic) | 0% | 0% | – | – | inactive | 100% | inactive | inactive | 88% | inactive | – |
| – | – | – | C=CCO[C@@H]1[C@@H](CCCCCCC(=O)O)[C@@H]2C[C@@H]1N=N2 (racemic) | – | 0% | – | – | inactive | – | inactive | inactive | 20% | inactive | – |
